Assay results from different studies.
Protocols differ between the studies behind these lines.
Target: 5-hydroxytryptamine receptor 2B (HTR2B, Homo sapiens, UniProt P41595)

Compound	test	setting	measurement	result
Ic1cccc2cnccc12	ligand displacement, radioligand	10 µM	inhibition	79%
O=C(c1ccc(F)cc1)N(Cc1ccccc1)C1CCCCC1	cell-free assay, radioligand	10 µM	inhibition	20%
CCN(Cc1ccccc1C(F)(F)F)C(=O)C1CCN(S(=O)(=O)c2ccc3[nH]ncc3c2)CC1	ligand displacement, radioligand	10 µM	inhibition	32%
Nc1ccc(-c2ccncc2)cc1NC(=O)N1CCCC1	ligand displacement, radioligand	10 µM	inhibition	14%
CCCNc1nc2ccccc2n1Cc1ccc(Cl)cc1	ligand displacement	10 µM	inhibition	96.3%
O=C1N=C(N2CCCCN2)S/C1=C\c1ccc(F)cc1O	ligand displacement, radioligand	10 µM	inhibition	< 10%
N#Cc1cc(Cn2c(N3CCCC3)nc3ccccc32)ccc1F	ligand displacement	10 µM	inhibition	30.4%
O=C(Nc1ccc(S(=O)(=O)N2CCC(Cl)CC2)cc1)c1ccc([N+](=O)[O-])o1	ligand displacement, radioligand	10 µM	inhibition	8%
C#CCOCCOCCOc1ccc2c3c1C1CCCC1N3CCNC2 (racemic)	ligand displacement, radioligand	10 µM	inhibition	~70%
Cc1ncc(-c2cc(Cl)ccc2F)cc1-n1c(=O)n(CC(N)=O)c2ccccc21	ligand displacement	10 µM	inhibition	72%
Clc1cccc(OC[C@@H]2CN(CCN3CCc4ccccc43)CCO2)c1	calcium signal, agonist, fluorescence		Emax	71.2%
O=C(c1ccc(Cl)cc1)N(Cc1ccccc1)C1CCCCC1	ligand displacement, radioligand	10 µM	inhibition	19.9%
O=C(O)c1cc(-c2ccc(C3CCNCC3)cc2)c2ccc(-c3ccc(C(F)(F)F)cc3)cc2c1	ligand displacement	10 µM	inhibition	7.95%
CCN(CC)c1ccc(C2Nc3ccc(C(=O)c4ccccc4)cc3NC3=C2C(=O)CC(C)(C)C3)cc1 (centres unmarked)	ligand displacement, radioligand	10 µM	inhibition	50%
